Screening data as filed in PubChem.
Only some compounds are listed: those with a hit (about 0.85% of all), similar ones and a draw of the others.
CRFBP-R2 agonist: CRF-BP/CRF-R2 complex agonism | HEK293 CRF-R2/CRF-BP, calcium dye fluorescence (FLIPR); percent of saturating CRF peptide response | activation, % at 13.2 µM | actives 0.46% (n = 350,000) | AID 588473;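 active = activation of at least 50%, plus an integration ratio under a set limit after plate pattern correction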;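 note: plate controls were neutral control wells without compound for no effect and CRF at EC100 for full effect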
OXTR agonist: agonists of human oxytocin receptor; P30559; CHO-OTR cells, Fluo-8 calcium fluorescence; normalized: DMSO 0%, oxytocin 100%; activation, % at 3 µM; actives 0.32% (n = 320,000); AID 2435;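 active = activation above the mean of all tested compounds plus 3 SD, cutoff set per screening run, cut at about 20% in these data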;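 note: peak over basal fluorescence ratio from a 100 s FLIPR kinetic read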
Target sequence (P30559 whole entry, looked up): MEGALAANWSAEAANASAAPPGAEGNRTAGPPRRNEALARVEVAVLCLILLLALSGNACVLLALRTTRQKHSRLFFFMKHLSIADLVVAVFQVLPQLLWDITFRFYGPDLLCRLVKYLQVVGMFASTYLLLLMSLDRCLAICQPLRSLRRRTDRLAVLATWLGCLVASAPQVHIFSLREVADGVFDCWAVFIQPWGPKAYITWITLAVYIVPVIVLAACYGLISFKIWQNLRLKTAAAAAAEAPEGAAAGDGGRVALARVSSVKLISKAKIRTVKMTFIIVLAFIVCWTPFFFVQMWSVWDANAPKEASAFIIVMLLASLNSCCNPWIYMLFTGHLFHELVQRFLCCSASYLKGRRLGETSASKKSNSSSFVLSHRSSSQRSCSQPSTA
OXTR potentiate: potentiators of human oxytocin receptor; CHO-OTR cells, Fluo-8 calcium fluorescence, potentiator mode; 0% = oxytocin EC15, 100% = EC100; actives 0.061% (n = 320,000); activation, % at 3 µM; AID 2445;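 active = activation above that plate's cutoff, the mean activation of tested compounds plus 3 SD, cut at about 6.6% in these data, passing the limit was not always enough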;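 note: 100% uses oxytocin at 75 nM as the full agonist control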
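Material: human OTR in CHO cells. Compound: 3.0 µM, one dose. Timing: compound 6 min at room temperature before oxytocin, 100 s read. Evaluation: % activation of max/min ratio relative to oxytocin controls. Replication: single well per compound, singlicate. Signal: Fluo-8 calcium dye fluorescence.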
V1R ag counter: V1a receptor agonism, counter-screen for OXTR agonists; AID 2797; actives 0.25% (n = 320,000); activation, % at 3 µM; P37288; CHO-V1R cells, Fluo-8 calcium fluorescence, agonist mode; 0% DMSO, 100% 3 nM vasopressin;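 active = activation above the mean activation of all tested compounds plus 3 SD, per screening run, cut at about 20% in these data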;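 note: signal is peak over basal fluorescence ratio across a 100 second FLIPR read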
TRPML3 ag: agonists of human TRPML3 channel; activation, % at 3 µM; HEK293 TRPML3-YFP, Fluo-8 calcium fluorescence; 100% = the carbachol control signal; AID 1448; actives 0.29% (n = 220,000); Q8TDD5;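 active = activation above its plate's cutoff, the mean activation of the plate's test wells plus 3 SD, cut at about 12% in these data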;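 note: 0% = DMSO only wells and 100% = carbachol wells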
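Material: TRPML3-YFP stable HEK293 cells | Dosing: One concentration, 3 µM nominal, 0.3% DMSO | Timing: 125 s total fluorescence read per well | Technique: Fluo-8 calcium dye fluorescence, ex 470-495, em 515-575 nm | Measure: Percent activation from peak-to-basal fluorescence ratio, scaled between DMSO and carbachol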
TRPN1 ag: activates the zebrafish TRPN1 channel; actives 0.18% (n = 220,000); AID 1424; HEK293 zebrafish TRPN1-YFP, Fluo-8 calcium fluorescence; 100% = response to 87 µM carbachol; activation, % at 3 µM;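 active = activation above its plate's cutoff, the mean activation of test wells on that plate plus 3 SD, cut at about 19% in these data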;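 note: 0% = DMSO alone and 100% = 87 µM carbachol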
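Assay system: Zebrafish TRPN1-YFP in HEK293 cells | Incubation: Dye loading 1 h at 37 °C, then 30 min room temperature | Measured by: Kinetic Fluo-8 fluorescence, ex 470-495, em 515-575 nm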
The depositor's hits bear a star; / = not tested or not shown.

SMILES	CRFBP-R2 agonist	OXTR agonist	OXTR potentiate	V1R ag counter	TRPML3 ag	TRPN1 ag
COCCn1c2nc(=O)n(-c3ccccc3)c(=O)c-2nc2ccccc21	194*	/	/	/	/	/
CCN(CC)CCNC(=O)c1nn(-c2ccc(Cl)cc2)c2c1CCc1cc(OC)ccc1-2	2	/	/	/	/	/
C=CCn1c(O)c2ccc(C(=O)N=NC(=O)c3ccc(F)cc3)cc2c1O	-4	1	-2	1	/	/
CCCC(=O)NC(=S)Nc1ccc(C(C)=O)cc1	0	0	-4	0	0	0
COc1ccc2c(ccc[n+]2[O-])c1	-4	/	/	/	/	/
O=C(COc1cccc(Cl)c1)NNC(=S)Nc1ccccc1	-3	0	-4	-1	1	2
COc1cccc(CN2CCNC(=O)C2CC(=O)N(C)C2CCOCC2)c1OC (configuration not stated)	0	0	-15	0	/	/
ON=C1C2CC=C(c3ccccc3)C1CCC2 (configuration not stated)	2	/	/	/	/	/
CC(=O)NC(=S)NNC(=O)CCc1ccccc1	30	0	-9	0	1	-2
COc1cc(/C=C/C(=O)OCC(=O)Nc2ccc([N+](=O)[O-])cc2)ccc1O	26	21*	-8	30*	5	13
COc1cccc(OC)c1C(=O)Nc1ccnn1C	-1	1	-20	1	/	/
CCCCCCCCCCOC(=O)Cn1c(COc2ccccc2)[n+](C)c2ccccc21	19	27*	-14	53*	/	/
CCN1C(=O)[C@H]2[C@@H](c3ccc(C)cc3)N[C@]3(CCCN(Cc4ccc(OC)cc4)C3=O)[C@H]2C1=O	1	/	/	/	/	/
CCc1ccc(-c2nc(CN3CCC(C(=O)N4CCN(c5ccccc5)CC4)CC3)c(C)o2)cc1	313*	29*	-11	34*	4	3
CSCCC(NC(=O)c1ccccc1)C(=O)N/N=C(\C)c1ccccc1 (configuration not stated)	112*	-1	0	1	0	-1
O=C(CCN1CCC(c2cccs2)=N1)c1cccs1	69*	0	-10	1	1	3
CCC(CO)[n+]1c(C)cc(/C=C2\Sc3ccccc3N2Cc2ccccc2)cc1C (configuration not stated)	77*	4	-5	2	2	1
CC(C)(C)C(=O)NC(=S)NNC(=O)C(c1ccccc1)c1ccccc1	192*	89*	-9	127*	114*	168*
COc1ccccc1N1CCN(CC(=O)Nc2ccccc2C(=O)NCCc2ccccc2)CC1	-1	-2	-6	0	/	/
CCCCC(=O)NC(=S)NNC(=O)c1ccc(Cl)cc1Cl	111*	/	/	/	1	3
CCOC(=O)C1CCN(C(c2cccnc2)c2c(NC(=O)c3ccco3)sc(C)c2C)CC1 (configuration not stated)	1	-2	12*	-1	-1	1
COc1cc(/C=C/C(=O)OCC(=O)N(CC(C)C)c2c(N)n(Cc3ccccc3)c(=O)[nH]c2=O)ccc1O	120*	/	/	/	/	/
O=C1/C(=C\c2ccc(O)cc2)SC(=S)N1/N=C/c1ccc(O)cc1	37	24*	-10	22*	7	21*
CC1CN(C2CCCCC2)C(=S)N(c2ccccc2)C1=O (configuration not stated)	-1	/	/	/	/	/
CCCNC(=O)c1ccc(SC)cc1OC	0	-2	-13	-2	0	-1
SMILES	CRFBP-R2 agonist	OXTR agonist	OXTR potentiate	V1R ag counter	TRPML3 ag	TRPN1 ag
COc1ccc(S(=O)(=O)Nc2ccc(S(=O)(=O)N3CCCCC3)cc2)cc1	8	21*	-26	24*	0	0
Cc1ccc2nc(/C(C#N)=C\c3ccc([N+](=O)[O-])o3)[nH]c2c1	55*	9	-12	6	3	8
COc1ccc2nc3ccccc3[n+]([O-])c2c1	58*	/	/	/	/	/
Cc1ccc(O)c(NC(=S)NC(=O)Cc2ccc(Cl)cc2)c1	179*	73*	-24	79*	/	/
O=C(c1ccc(NS(=O)(=O)c2ccccc2)cc1)N1CCN(c2ccccc2)CC1	-3	5	-1	3	/	/
C(=Cc1cnc2ccccc2n1)c1ccc2c(c1)OCO2	100*	/	/	/	/	/
O=C(Nc1ccccc1)c1ccc(S(=O)(=O)N2CCCCC2)cc1	-1	3	-7	5	1	2
O=C(Nc1cc(C(F)(F)F)ccc1Cl)C(Sc1cccc[n+]1[O-])c1ccccc1 (configuration not stated)	160*	0	7	-1	0	2
Cc1ccc2c(c1)cc1c(=O)n(CC(=O)N3CCCC3)nc(C)n12	-3	-1	-5	0	/	/
O=C(O)C(c1ccccc1)N1C(=O)/C(=C\c2ccc(-c3ccc(Br)cc3)o2)SC1=S (configuration not stated)	85*	/	/	/	/	/
COCCn1c(=O)[nH]c(=O)c2cc(C(=O)c3cc(Cl)ccc3O)cnc21	99*	1	-10	2	1	2
CC1(C)CC(=O)C=C(C#CC2(O)CCCCC2)C1	0	/	/	/	/	/
CN(C)c1ccc(C=NN2C(=O)CSC2=S)c(Cl)c1	50*	/	/	/	/	/
CCCn1c(SCC(=O)N2CC(=O)Nc3ccccc32)nc2ccccc21	56*	-1	-3	1	-1	-1
CC(=O)c1cc(NC(=O)c2cccc(C(F)(F)F)c2)c(=O)oc1/C=C/N(C)C	76*	9	0	3	1	3
Nc1nc2n(n1)C(c1cccc(Br)c1)CC(c1ccc(F)cc1)N2 (configuration not stated)	54*	9	-18	4	3	11
N#C/C(=C(/O)COc1ccc(Cl)cc1)c1nc2ccccc2s1	70*	8	-8	8	2	5
N#Cc1cn(-c2ccccc2)nc1-c1ccc2c(c1)OCCO2	0	-1	-2	0	0	-2
O=C(O)c1ccccc1C(=O)Nc1ccc(Oc2ccc3ccccc3c2)cc1	-2	0	-16	1	1	1
O=C(NNC(=O)c1cccc(S(=O)(=O)Nc2ccccc2F)c1)c1ccncc1	4	/	/	/	/	/
COc1ccc2c(CC#N)c[nH]c2c1	78*	0	-5	0	1	-1
CC(C)N(C(=O)[C@H]1C[C@H](CC(=O)NCCN2CCOCC2)C(=O)N2CCc3c([nH]c4cc(-c5ccco5)ccc34)[C@]12C)C(C)C	0	/	/	/	/	/
CCn1c(SCC(=O)Nc2nccs2)nnc1-c1cccnc1	1	0	-6	0	/	/
